From ChEMBL document CHEMBL1926621, “New potent 5-HT(2A) receptor ligands containing an N'-cyanopicolinamidine nucleus: Synthesis and in vitro pharmacological evaluation” (Eur J Med Chem, 2012)

Tests used:
[1] = biological target: 5-hydroxytryptamine receptor 2A (Rattus norvegicus, UniProt P14842); assay: Displacement of [3H]ketanserin from Sprague-Dawley rat brain cortex serotonin 5-HT2A receptor after 15 mins by liquid scintillation counting; settings: for Ki: read-out: Ki
Outline: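 Male Sprague-Dawley rat frontal cortex membranes in 50 mM Tris-HCl, 0.5 mM EDTA, 10 mM MgCl2 pH 7.4, with 0.1% ascorbate and pargyline. 0.4 nM [3H]ketanserin, 5 mg wet tissue, 15 min at 37 °C. Filtered on PEI-soaked glass fibre. Six compound concentrations in triplicate. IC50 converted to Ki by Cheng-Prusoff.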

[2] = biological target: 5-hydroxytryptamine receptor 2A (Rattus norvegicus) (UniProt P14842); assay: Displacement of [3H]ketanserin from Sprague-Dawley rat brain cortex serotonin 5-HT2A receptor at 0.0000001 uM after 15 mins by liquid scintillation counting
[3] = biological target: 5-hydroxytryptamine receptor 2A (Rattus norvegicus) (UniProt P14842); assay: Displacement of [3H]ketanserin from Sprague-Dawley rat brain cortex serotonin 5-HT2A receptor at 0.001 uM after 15 mins by liquid scintillation counting
[4] = biological target: 5-hydroxytryptamine receptor 2A (Rattus norvegicus) (UniProt P14842); assay: Displacement of [3H]ketanserin from Sprague-Dawley rat brain cortex serotonin 5-HT2A receptor at 0.00001 uM after 15 mins by liquid scintillation counting
[5] = biological target: T1, Adrenergic receptor alpha-1 (Rattus norvegicus, UniProt P15823+P23944+P43140); assay: Displacement of [3H]prazosin from rat brain cortex adrenergic alpha1 receptor after 30 mins by liquid scintillation counting
T1 sequence (P15823 whole entry): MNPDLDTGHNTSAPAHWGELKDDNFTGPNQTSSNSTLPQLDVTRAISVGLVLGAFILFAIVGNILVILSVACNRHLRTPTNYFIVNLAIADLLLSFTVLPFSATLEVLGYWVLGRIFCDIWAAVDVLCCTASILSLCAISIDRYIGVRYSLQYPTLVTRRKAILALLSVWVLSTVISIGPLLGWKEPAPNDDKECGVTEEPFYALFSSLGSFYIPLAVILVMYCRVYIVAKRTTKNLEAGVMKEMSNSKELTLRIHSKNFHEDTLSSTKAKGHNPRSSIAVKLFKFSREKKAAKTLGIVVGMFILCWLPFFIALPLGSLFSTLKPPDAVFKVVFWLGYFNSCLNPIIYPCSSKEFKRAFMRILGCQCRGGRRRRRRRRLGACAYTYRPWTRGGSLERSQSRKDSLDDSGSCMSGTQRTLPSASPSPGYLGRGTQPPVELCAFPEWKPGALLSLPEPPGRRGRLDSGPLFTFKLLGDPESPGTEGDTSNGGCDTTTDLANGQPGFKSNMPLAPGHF
T1 sequence (P23944 whole entry): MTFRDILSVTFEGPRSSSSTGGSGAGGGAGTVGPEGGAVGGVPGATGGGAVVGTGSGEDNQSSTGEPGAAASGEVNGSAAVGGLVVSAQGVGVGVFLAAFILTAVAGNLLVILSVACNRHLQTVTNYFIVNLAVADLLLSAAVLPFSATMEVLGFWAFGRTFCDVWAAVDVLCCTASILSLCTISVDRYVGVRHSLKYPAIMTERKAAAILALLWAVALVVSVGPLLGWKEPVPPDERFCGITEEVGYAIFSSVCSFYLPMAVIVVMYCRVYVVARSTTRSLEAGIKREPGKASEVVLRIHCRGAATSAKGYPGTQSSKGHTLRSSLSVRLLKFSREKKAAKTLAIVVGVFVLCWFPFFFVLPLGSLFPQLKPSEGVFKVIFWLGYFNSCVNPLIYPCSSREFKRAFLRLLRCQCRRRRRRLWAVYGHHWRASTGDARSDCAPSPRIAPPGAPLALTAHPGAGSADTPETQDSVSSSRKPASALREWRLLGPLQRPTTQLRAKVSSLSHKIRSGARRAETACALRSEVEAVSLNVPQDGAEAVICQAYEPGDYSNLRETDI
T1 sequence (P43140 whole entry): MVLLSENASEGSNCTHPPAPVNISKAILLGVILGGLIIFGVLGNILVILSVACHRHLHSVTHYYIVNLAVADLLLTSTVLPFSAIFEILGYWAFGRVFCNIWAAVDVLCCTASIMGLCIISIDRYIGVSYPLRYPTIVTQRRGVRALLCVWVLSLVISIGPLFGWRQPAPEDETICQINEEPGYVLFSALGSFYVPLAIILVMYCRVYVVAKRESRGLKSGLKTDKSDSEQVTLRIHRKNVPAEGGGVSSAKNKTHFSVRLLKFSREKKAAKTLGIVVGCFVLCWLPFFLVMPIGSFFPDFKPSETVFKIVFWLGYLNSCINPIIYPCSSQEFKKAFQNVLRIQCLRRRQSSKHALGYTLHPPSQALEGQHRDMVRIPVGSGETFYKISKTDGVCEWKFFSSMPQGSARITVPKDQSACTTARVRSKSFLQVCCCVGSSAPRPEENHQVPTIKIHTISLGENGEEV
Outline: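 Brain cortex homogenized in 50 mM Tris-HCl pH 7.2, spun twice at 50,000 g, resuspended in Tris-HCl pH 7.4. 0.4 nM [3H]prazosin final, 10 mg fresh tissue, 30 min at 25 °C. Nonspecific binding with phentolamine. GF/B filtration. Ki by Cheng-Prusoff from six-point triplicate curves.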

5-hydroxytryptamine receptor 2A (Rattus norvegicus), sequence (P14842 whole entry): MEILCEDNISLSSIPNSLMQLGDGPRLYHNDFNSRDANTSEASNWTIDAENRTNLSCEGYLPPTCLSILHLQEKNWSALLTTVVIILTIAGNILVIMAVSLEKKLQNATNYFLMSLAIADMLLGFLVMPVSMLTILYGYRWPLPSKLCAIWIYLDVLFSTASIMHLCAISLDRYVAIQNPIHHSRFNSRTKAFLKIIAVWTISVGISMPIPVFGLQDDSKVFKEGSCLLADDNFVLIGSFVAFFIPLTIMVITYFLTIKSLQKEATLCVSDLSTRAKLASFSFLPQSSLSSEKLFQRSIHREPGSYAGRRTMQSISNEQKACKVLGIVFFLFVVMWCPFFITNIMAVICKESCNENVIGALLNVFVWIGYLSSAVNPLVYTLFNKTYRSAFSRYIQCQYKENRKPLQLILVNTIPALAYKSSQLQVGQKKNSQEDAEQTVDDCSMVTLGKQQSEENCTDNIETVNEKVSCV
5-hydroxytryptamine receptor 2A, sequence (P14842 whole entry): as above

Row | IC50 [1] | Ki [1] | inhibition [2] | inhibition [3] | inhibition [4] | Ki [5] | Structure (SMILES)
1 | 2.12 pM | 0.00157 nM | 21.9% | 95.1% | 65.9% | 105 nM | COc1ccccc1N1CCN(CCCN/C(=N\C#N)c2ccccn2)CC1
2 | – | 1.12 nM | – | – | – | 130 nM | N#C/N=C(\NCCCN1CCN(c2ccccn2)CC1)c1ccccn1
3 | – | 2730 nM | – | – | – | 152 nM | CCOc1ccccc1N1CCN(CCCN/C(=N\C#N)c2ccccn2)CC1
4 | 21.7 pM | 0.0161 nM | 24.2% | 70.4% | 44.3% | > 10000 nM | N#C/N=C(\NCCCN1CCN(c2ncccn2)CC1)c1ccccn1
5 | 1.05 pM | 0.000778 nM | 34.9% | 85.9% | 62.8% | 770 nM | N#C/N=C(\NCCCN1CCN(c2cccc(C(F)(F)F)c2)CC1)c1ccccn1
6 | – | 0.867 nM | – | – | – | 729 nM | Cc1cccc(N2CCN(CCCN/C(=N\C#N)c3ccccn3)CC2)c1C
